Experimental data as given in PMC11796557 (RSC Advances, 2025).
pIC50: −log10 of the molar value.

What was measured:
Assay type in all cases: cell-based
[1] = test system: A549 (lung carcinoma); assay: MTT anticancer activity; conditions: Homo sapiens, A549, 48 h, read-out: IC50 A549
How it was run: (§1)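 Cells kept in DMEM with 10% FBS, 1% penicillin–streptomycin and 1% L-glutamine at 37 °C, 5% CO₂. They were seeded at 10 000 per well and attached for 24 h, then exposed to varying concentrations (from a 10 mM DMSO stock) for 48 h. MTT (5 mg mL⁻¹) was added for 4 h, formazan dissolved in DMSO, and A570 read. IC50 was calculated. DMSO served as vehicle control and cisplatin or doxorubicin as positive control. Values are mean ± SD of three independent experiments (n = 9).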

[2] = test system: normal fibroblasts; assay: MTT cytotoxicity assay, normal fibroblasts; conditions: Fibroblast, 48 h, read-out: IC50 Fibroblasts
How it was run: as §1

[3] = test system: PC3 (prostate carcinoma); assay: MTT anticancer activity; conditions: Homo sapiens, 48 h, read-out: IC50 PC3
How it was run: as §1

[4] = test system: MCF-7 (breast carcinoma); assay: MTT anticancer activity; conditions: Homo sapiens, MCF7, 48 h, read-out: IC50 MCF-7
How it was run: as §1

[5] = test system: HCT116 (colon carcinoma); assay: MTT anticancer activity; conditions: Homo sapiens, HCT-116, 48 h, read-out: IC50 HCT116
How it was run: as §1

pIC50 [1] | pIC50 [3] | pIC50 [4] | pIC50 [5] | Structure (SMILES) | pIC50 [2]
3.72 | 3.82 | 3.72 | 3.83 | O=C1CCCc2c1c(O)cc(=O)n2-c1ccccc1 [Compound 3a, 4-Hydroxy-1-phenyl-7,8-dihydroquinoline-2,5(1H,6H)-dione] | < 3.30
3.80 | 3.62 | 3.67 | 3.79 | Cc1ccc(-n2c3c(c(O)cc2=O)C(=O)CCC3)cc1 [Compound 3b, 4-Hydroxy-1-(p-tolyl)-7,8-dihydroquinoline-2,5(1H,6H)-dione] | < 3.30
3.59 | 3.60 | 3.58 | 3.86 | O=C1CCCc2c1c(O)cc(=O)n2-c1ccc(Cl)cc1 [Compound 3c, 1-(4-Chlorophenyl)-4-hydroxy-7,8-dihydroquinoline-2,5(1H,6H)-dione] | < 3.30
4.01 | 4.18 | 4.47 | 4.33 | O=C1CCCc2c1c(O)cc(=O)n2-c1ccc(F)cc1 [Compound 3d, 1-(4-Fluorophenyl)-4-hydroxy-7,8-dihydroquinoline-2,5(1H,6H)-dione] | < 3.30
4.17 | 4.35 | 4.20 | 4.53 | COc1ccccc1-n1c2c(c(O)cc1=O)C(=O)CCC2 [Compound 3e, 4-Hydroxy-1-(2-methoxyphenyl)-7,8-dihydroquinoline-2,5(1H,6H)-dione] | < 3.30
3.90 | 4.02 | 4.15 | 3.93 | CC1(C)CC(=O)c2c(O)cc(=O)n(-c3ccccc3)c2C1 [Compound 3f, 4-Hydroxy-7,7-dimethyl-1-phenyl-7,8-dihydroquinoline-2,5(1H,6H)-dione] | < 3.30
4.49 | 4.54 | 4.57 | 4.74 | CC1(C)CC(=O)c2c(O)cc(=O)n(Cc3ccccc3)c2C1 [Compound 3g, 1-Benzyl-4-hydroxy-7,7-dimethyl-7,8-dihydroquinoline-2,5(1H,6H)-dione] | < 3.30
4.06 | 4.53 | 4.49 | 4.54 | CC1(C)CC(=O)c2c(O)cc(=O)n(-c3ccc(F)cc3)c2C1 [Compound 3h, 1-(4-Fluorophenyl)-4-hydroxy-7,7-dimethyl-7,8-dihydroquinoline-2,5(1H,6H)-dione] | < 3.30
4.14 | 4.47 | 4.30 | 4.48 | COc1ccc(-n2c3c(c(O)cc2=O)C(=O)CC(C)(C)C3)cc1 [Compound 3i, 4-Hydroxy-1-(4-methoxyphenyl)-7,7-dimethyl-7,8-dihydroquinoline-2,5(1H,6H)-dione] | < 3.30
4.10 | 4.36 | 4.09 | 4.42 | COc1ccccc1-n1c2c(c(O)cc1=O)C(=O)CC(C)(C)C2 [Compound 3j, 4-Hydroxy-1-(2-methoxyphenyl)-7,7-dimethyl-7,8-dihydroquinoline-2,5(1H,6H)-dione] | < 3.30
– | – | 5.64 | 5.24 | COc1cccc2c1C(=O)c1c(O)c3c(c(O)c1C2=O)C[C@@](O)(C(=O)CO)C[C@@H]3O[C@H]1C[C@H](N)[C@H](O)[C@H](C)O1 [Doxorubicin, reference compound] | –
